From ChEMBL document CHEMBL3425408, “Design, synthesis, in vitro, and in vivo anticancer and antiangiogenic activity of novel 3-arylaminobenzofuran derivatives targeting the colchicine site on tubulin” (J Med Chem, 2015)
pIC50: −log10 of the molar value. The source made the active and inactive calls. The calls are words filed in the database; no cut-off is given here.

What was measured:
MCF7 = assay: Antiproliferative activity against human MCF7 cells after 72 hrs by (3-(4,5-dimethylthiazol-2-yl)-2,5-diphenyltetrazolium bromide test; assay type: functional, cell-based; details: MCF7, 72 h
HUVEC [1] = assay: Cytotoxicity against human HUVEC cells after 72 hrs by MTT assay; assay type: cell-based
Outline: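 HUVECs were isolated from umbilical cord veins, kept in M200 with low-serum growth supplement and used at passages 1–6. […] Mean ± SEM of three separate experiments.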

Tubulin = Tubulin (Bos taurus, UniProt Q6B856+Q862L2+Q862F3); assay: Inhibition of bovine brain tubulin assembly after 20 mins incubation by spectrophotometric analysis
Outline: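 Bovine brain tubulin (10 μM) was preincubated with varying compound concentrations in glutamate buffer at 30 °C, then chilled to 0 °C. GTP was added to 0.4 mM final and the mixture warmed to 30 °C in cuvettes.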

Tubulin (Bos taurus) = Tubulin (Bos taurus) (UniProt Q6B856+Q862L2+Q862F3); assay: Displacement of [3H]colchicine from bovine brain tubulin at 5 uM after 20 mins by scintillation counting analysis
Outline: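 Reaction mixtures held 1 μM tubulin, 5 μM [3H]colchicine and 5 μM test compound. Inhibition of radiolabelled colchicine binding was reported as percent inhibition.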

Jurkat = assay: Induction of cell cycle arrest in human Jurkat cells assessed as cell arrest at G2/M phase after 24 hrs by propidium iodide based flow cytometric analysis; assay type: functional
Outline: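 HeLa or Jurkat cells (5 × 10^5) treated 24 h. Cells fixed in ice-cold 70% ethanol, lysed with RNase A and 0.1% Triton X-100, and stained with propidium iodide. DNA content analyzed by flow cytometry to give cell-cycle phase distribution.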

HeLa [2] = assay: Effect on phosphatase cdc25 expression in human HeLa cells at 100 to 250 nM after 24 to 48 hrs by Western blot analysis; assay type: functional, cell-based
Outline: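 HeLa cells treated 24 or 48 h. Lysates cleared at 15000g, and 10 μg protein run on 7.5–15% SDS-PAGE and blotted to PVDF. Membranes blocked in 5% BSA and probed for cyclin B, p-cdc2 Tyr15 and cdc25c, then detected with peroxidase secondary and ECL. Blots stripped and reprobed for β-actin as loading control.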

HeLa [3] = assay: Induction of apoptosis in human HeLa cells assessed as caspase 3 activation after 24 to 48 hrs by Western blot analysis; assay type: functional, cell-based
Outline: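 HeLa lysates prepared after the indicated times. 10 μg protein separated by SDS-PAGE on PVDF blots. Primary antibodies (2 h, room temperature) against PARP, caspase-3, cleaved caspase-9, Bcl-2 and Mcl-1, then peroxidase secondary with ECL detection. β-Actin reprobe used as loading control.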

HeLa [4] = assay: Induction of apoptosis in human HeLa cells assessed as increase in Mcl-1 expression at 100 to 250 nM after 24 hrs by Western blotting analysis
Mus musculus [5] = assay: In vivo antitumor activity against mouse BNL 1ME A.7R.1 cells allografted in Balb/c mouse assessed as reduction in tumor growth at 10 mg/kg, ip up to 8 days relative to vehicle treated control; assay type: functional, organism-based; set-up: dose 10 mg/kg
Outline: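 Male Balb/c mice (8 weeks old) implanted s.c. in the dorsal region with 10^7 BNL 1ME A.7R.1 cells in PBS. Dosed i.p. daily from the second day at 5 or 10 mg/kg, in vehicle of 0.9% NaCl with 5% PEG 400 and 0.5% Tween 80 (7 μL/g). Tumors measured daily with calipers for 7 days, volume = AB²/2. Five mice per group.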

Mus musculus [6] = assay: In vivo antitumor activity against mouse BNL 1ME A.7R.1 cells allografted in Balb/c mouse assessed as reduction in tumor growth at 5 mg/kg, ip up to 8 days relative to vehicle treated control; assay type: functional, organism-based; set-up: dose 5 mg/kg
Outline: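 Male Balb/c mice, 8 weeks old, received 10^7 BNL 1ME A.7R.1 cells in 200 μL PBS subcutaneously in the dorsal region. Mice were randomised into groups of 5 and dosed ip daily from day 2. Vehicle was 0.9% NaCl with 5% PEG 400 and 0.5% Tween 80, at 7 μL/g. Tumours were measured daily by caliper for 7 days; V = AB²/2.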

HUVEC [7] = assay: Antivascular activity in HUVEC assessed as inhibition of endothelial cell migration to tumor site at 25 nM after 6 hrs by wound-healing assay; assay type: functional, cell-based; details: Homo sapiens
Outline: (§1)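 Scratch assay: confluent HUVEC monolayer on 0.1% collagen I wounded with a pipette tip and washed with PBS. Cells treated with compound and photographed at set times. Wound width measured in four areas and compared with the initial width to give gap closure. Three independent experiments.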

HUVEC [8] = assay: Antivascular activity in HUVEC assessed as inhibition of endothelial cell migration to tumor site at 5 nM after 24 hrs by wound-healing assay; assay type: functional, cell-based; details: Homo sapiens; outline: as §1
HUVEC [9] = assay: Antivascular activity in HUVEC assessed as distruption of capillary like tube formation at 5 to 25 nM after 1 hr by matrigel assay; assay type: functional, cell-based; details: Homo sapiens
Outline: (§2)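 Tube-disruption assay: HUVECs (passages 1–6) plated on gelled Matrigel and allowed 6 h to form capillary-like networks. Compound then added to the preformed networks for 1 or 3 h. Five fields per well photographed. Area covered, total network length, mesh number and branching points measured as percent change from complete-medium controls. Three independent experiments.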

HUVEC [10] = assay: Antivascular activity in HUVEC assessed as distruption of capillary like tube formation at 5 to 25 nM after 3 hrs by matrigel assay; assay type: functional, cell-based; details: Homo sapiens; outline: as §2
HUVEC [11] = assay: Cytotoxicity against HUVEC cells at 5 to 25 nM; assay type: cell-based; details: human, 0.025 µM
Chorioallantoic membrane [12] = assay: Induction of blood vessel formation in chick embryo chorioallantoic membrane (CAM) at 100 pmol/egg; assay type: functional, tissue-based; details: Gallus gallus
Chorioallantoic membrane [13] = assay: Antivascular activity in chick embryo chorioallantoic membrane (CAM) assessed as inhibition of FGF-induced blood vessel formation at 1 pmol/egg by microscopically measured on day 11; assay type: functional, tissue-based; details: Gallus gallus
Outline: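 CAM assay: alginate sponges carrying FGF plus compound (0.1–1.0 pmol per pellet) grafted onto the CAM of fertilized chicken eggs on day 11 of development. Blood vessels converging toward the implant counted under a stereomicroscope at 5× after 72 h (day 14). At least six eggs per group.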

[14] = Antivascular activity in mouse B16-BL6 cells allografted in C57/BL6 mouse assessed as reduction blood vessel formation in tumor measured at 30 mg/kg, ip after 24 hrs; assay type: functional; details: route intraperitoneal
Outline: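 C57BL/6 mice (6 weeks old) given 10^5 BL6-B16 melanoma cells s.c. in the dorsolateral flank in PBS. At 300 mm3 tumor volume, single i.p. dose of 30 mg/kg in DMSO. Tumors harvested 24 h later, frozen in OCT and cut into 4–5 μm sections. CD31-positive vessels counted in 5 fields per section (40× objective). Five mice per group.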

SMILES: CCOC(=O)c1oc2cc(OC)ccc2c1Nc1cc(OC)c(OC)c(OC)c1
- pIC50 (MCF7): 7.60
- pIC50 (HUVEC [1]): 6.66
- IC50 (Tubulin): 1500 nM
- inhibition (Tubulin (Bos taurus)): 74%
- Activity (Jurkat): Dose-dependent effect
- Activity (HeLa [2]): inactive
- Activity (HeLa [3]): Dose-dependent effect
- Activity (HeLa [4]): inactive

SMILES: COC(=O)c1oc2cc(OC)ccc2c1Nc1cc(OC)c(OC)c(OC)c1
- pIC50 (MCF7): 7.57
- pIC50 (HUVEC [1]): 6.12
- IC50 (Tubulin): 1100 nM
- inhibition (Tubulin (Bos taurus)): 83%
- Activity (Jurkat): Dose-dependent effect
- Activity (HeLa [2]): inactive
- Activity (HeLa [3]): Dose-dependent effect
- Activity (Mus musculus [5]): Active
- Activity (Mus musculus [6]): inactive
- Activity (HUVEC [7]): Active
- Activity (HUVEC [8]): Active
- Activity (HUVEC [9]): Active
- Activity (HUVEC [10]): Active
- Activity (HUVEC [11]): Non-toxic
- Activity (Chorioallantoic membrane [12]): inactive
- inhibition (Chorioallantoic membrane [13]): Active
- inhibition in vivo at 30 mg/kg [14]: 20%
- Activity (HeLa [4]): Active
